System: MS2 coat protein
Experiment: apparent Kd, MS2 coat protein; higher = weaker binding; RNA-MaP array; FMN 200 µM where present
In short: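 Two titrations, one without ligand and one with constant ligand, were run with SNAP-549-labelled MS2 coat protein from 0.7 or 1.5 nM, doubling to 3 µM. The targets were designs transcribed by stalled E. coli RNA polymerase on Illumina sequencing-chip clusters, in 100 mM Tris-HCl pH 7.5, 80 mM KCl, 4 mM MgCl2, BSA, DTT, yeast tRNA and Tween-20. The apparent Kd is the median of filtered per-cluster binding-curve fits, with green signal normalised to red-channel RNA signal and control-cluster median Fmax.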

[1] = designed as: OFF switch for flavin mononucleotide, no ligand
[2] = ligand present: flavin mononucleotide, designed as: OFF switch for flavin mononucleotide
[3] = designed as: ON switch for flavin mononucleotide, no ligand
[4] = ligand present: flavin mononucleotide, designed as: ON switch for flavin mononucleotide

| Sequence | apparent Kd [1] | apparent Kd [2] | apparent Kd [3] | apparent Kd [4] |
| --- | --- | --- | --- | --- |
| GAGAGGUCAGGAUAUGCAUGGCGGGACUUGCGUCGUGGCGUGCAGAAGGGACAUGAGGAUCACCCAUGUGGAGG | 169 nM | 203 nM | – | – |
| ACCACGGGAGGAUAUACAUGAGGAUCACCCAUGUCAACUCCACGUGCCCACGUCCUCUGUAGAAGGCCCUACAU | 16 nM | 24.3 nM | – | – |
| UUAUGUGUCGUAGGAUAUCAUUAGAUUUGUAAUUUAAUUGUAAUUUACAUAUGAGAAGGACGUUUACAUGAGGAUCACCCAUGU | 15.9 nM | 14.6 nM | – | – |
| UUUUAACAUGAGGAUCACCCAUGUGAGGAUAUCGAAAUUUAUAUUAAUAUUUAUAUUACGAGAAGGCACAUUUU | 81.6 nM | 82.4 nM | – | – |
| UGGGUUGUUGAGGAUAUCCCGACCGUCUGGUCGGGAGAAGGCAAUACAUGAGGAUCACCCAUGUCACACUUUUC | 32.2 nM | 66.5 nM | – | – |
| GCUCUACAUGAGGAUCACCCAUGUUCGGACGCACGAGGAUAUGCAUGGGCGAAAGCUGGUGCAGAAGGCGUGGGAC | – | – | 209 nM | 33.4 nM |
| GCCAUUUAUGUAGGAUAUGCGAGGCGAGCCUGAGCAGAAGGACAUGAGGAUCACCCAUGUAUUGCGGUUUAUGUUCAGAUCGCU | 16.1 nM | 18.3 nM | – | – |
| GGACGACCCAUUAACAUGAGGAUCACCCAUGUCAAAAGACAUGAGGAUAUGGUACCUAAUUGGUACCAGAAGGCAUGGUCGUCC | – | – | 1470 nM | 107 nM |
| GCAUAUGUCGUCUACAUGAGGAUCACCCAUGUUGAUAAACAUGAGGAUAUUGAUAAGAAUUGUAUCGAGAAGGUAUGUAGGUGC | – | – | 258 nM | 347 nM |
| GUGAAACAUGAGGAUCACCCAUGUGAGGAUAUGUUUUAGUAAUGAUGAAAGUAAAUCUACAGAAGGCACAAUGG | 75.8 nM | 117 nM | – | – |
| AGUUAAUAUCGAGGAUAUCUCAUGGAGACAUGAGGAUCACCCAUGUGAAUGGGAGAAGGCGAUAUUAACAGCAUGUUACAUGCA | – | – | 284 nM | 21.2 nM |
| ACCCAGUUUUGCACUACAUGAGGAUCACCCAUGUGAGCGAGCAGAAGGACGAUGGGUGGAAAAUCGUAGGAUAUGCACUGGGCU | – | – | 44.8 nM | 12.3 nM |
| ACUUGACAUGAGGAUCACCCAUGUCAGGAUAUAGUAGGACAAAUAAAUAAAAGUUCUACUAGAAGGGACUUGGG | 25.1 nM | 45.3 nM | – | – |
| CCUAAGGACACAGGAUAUAGCGUGGUGGCUGGGCUCCAACGGCGAGUGGCGCUAGAAGGGUGACCACAUGAGGAUCACCCAUGU | – | – | 537 nM | 214 nM |
| GGAUGACAUAGUCAUCCUUAACGAACAUGAGGAUCACCCAUGUAGGAUAUGCUACUCAACGAGUAGCAGAAGGACAUGUGUCUU | 26.5 nM | 142 nM | – | – |
| GCGGUAUUGUAAGGAUAUACUCUGUGAUGAAGAGUAGAAGGUACUUACAUGAGGAUCACCCAUGUUUAACGUGAAAAUAACCGC | – | – | 47 nM | 22.6 nM |
| AGUUACAGGAUAGGAUAUGGCGUGACAUGGCUGCCAGAAGGAUCCUCGGGAACAUGAGGAUCACCCAUGUGACCGUGUCGAGUC | – | – | 126 nM | 170 nM |
| AUGCUAGUGUGAGGAUAUACAUGAGGAUCACCCAUGUGUCCGAAGUACCGGACAUGAGGUACGUCGUAGAAGGUACAUUAGCAU | 21 nM | 102 nM | – | – |
| CCUCCGUAUUAGGAUAUCGUCCAGGAAACUGGACGAGAAGGAAUGACAUGAGGAUCACCCAUGUUAACGUGAUG | 21.5 nM | 50 nM | – | – |

| Sequence | apparent Kd [1] | apparent Kd [2] | apparent Kd [3] | apparent Kd [4] |
| --- | --- | --- | --- | --- |
| AGUGAGGGAGGAUAUACGUUGGUAUCACUGCAUUCGUCGUCACAUGAGGAUCACCCAUGUAGAAGGCCCGAGAG | 28.8 nM | 79.1 nM | – | – |
| GUAUUUUGAGGAUAUACUAUUAACCACAUGAGGAUCACCCAUGUUCUAUCAUGAAUUUAUGUAGAAGGCAGAAUGC | 71.8 nM | 128 nM | – | – |
| AUUUUGUCAGGAUAUGAUUAGUAGGAUGAGAGUGCUACUACUUAGAAGGGACAUGAGGAUCACCCAUGUAUUCC | 16.8 nM | 20 nM | – | – |
| GUCAACUCGUGAGGAUAUACAACACUGCUUCGGCAGUGUAUUAAGAUCACAUGAGGAUCACCCAUGUAGAAGGCACGAGCUGAU | 14.4 nM | 214 nM | – | – |
| GUCUUCAUGACAUGAGGAUCACCCAUGUGUUAUAUUUUUACUAAGGAUAUAUUUUUAAUGUUGAGAUAGAAGGUAGUUUCGGUC | 101 nM | 121 nM | – | – |
| AUGGGUUAAGGAGGAUAUAGAGGGAGAAGUAAACAUGAGGAUCACCCAUGUAUUUAAUUAGUUUACUAGAAGGCUUGUGAUUGU | – | – | 33.6 nM | 41.5 nM |
| GAGCUUGAUGAGAAGGGUUACAUGAGGAUCACCCAUGUCGACCUUGGCGUAACAGGAUAUCAUCGGGCUCUGUGCGUUGACCCA | 23.7 nM | 120 nM | – | – |
| GGCGAACAGGCUAACAUGAGGAUCACCCAUGUGGACUCAUGGUAGGAUAUGCUGUAGAAACUACAGCAGAAGGGCCGGUGAGCC | – | – | 66.1 nM | 294 nM |
| AGAAACUACGAGAAGGACAUGUGGUCCUUCAGUUACAUGAGGAUCACCCAUGUAGGAUAUCGUAGUUUCAGGAUCGUGAGAUCU | 32.5 nM | 13 nM | – | – |
| UUUAUAAAGGUAGGAUAUUGUAUUAUAAUUAAAUAAGAAGGAUCACACAUGAGGAUCACCCAUGUAUGAGGAUCACCCAUGUAU | 15.7 nM | 14.4 nM | – | – |
| GGACGUCACAUUAACAUGAGGAUCACCCAUGUCAAAGGACAUGAGGAUAUGGAUCCUAAUUGGAUCCAGAAGGCAUGGACGUCC | – | – | 398 nM | 34.3 nM |
| ACAAAUGGAGGAUAUACAUGAGGAUCACCCAUGUUUAUCCUACAUGUGUGAUAAUAAUGUAGAAGGCCAUAUGA | 15.9 nM | 12.5 nM | – | – |
| CUCCUACAUGAGGAUCACCCAUGUCAGGAUAUCUCAGUGGCGCCUAAAUGUGCCACCCAGAGAAGGGACGUGCA | 11.6 nM | 15.3 nM | – | – |
| GAACAUGUCCGAGGAUAUCUGGAAACAUUUCCAAGAGAAGGCGGACAUGAGGAUCACCCAUGUCUCUCCUCAUCAAAUCCAAGU | 10.1 nM | 91.9 nM | – | – |
| GUCGUGUGAGGAUAUGAUUUUUCGGCGGGCUUGCGUCUGCUUCAGAAGGCACAUGAGGAUCACCCAUGUUUGUC | 12 nM | 29.5 nM | – | – |
| AAUUUACAUGAGGAUCACCCAUGUCAGGAUAUGGUUUUAUUUUUUUUUUUUUUUGAUUCCAGAAGGGACAGUUA | 21.1 nM | 19.7 nM | – | – |
| GGUAGAGACGUUAACAUGAGGAUCACCCAUGUCGAAGGAGAUGAGGAUAUCGUAUACGAUGUAUAUGAGAAGGCAUGGUCUGCC | – | – | 24.4 nM | 11.7 nM |
| AAUAACAGAGGAUAUACUGUUUUAUGUGUUUAUUAUUUUGAACAUGAGGAUCACCCAUGUAGAAGGCUGAAUGA | 32.7 nM | 31.5 nM | – | – |
| GCACGGCAUGUAGGAUAUCGAGCGCCGGGCGCUCGAGAAGGACAUGAGGAUCACCCAUGUAUUCUGAGUGACAGAGUGCUGUGC | 19 nM | 46.8 nM | – | – |

| Sequence | apparent Kd [1] | apparent Kd [2] | apparent Kd [3] | apparent Kd [4] |
| --- | --- | --- | --- | --- |
| CUAACACAUGAGGAUCACCCAUGUGAGGAUAUGCGUACGUUGUCCGUAGGCGACGUGCGCAGAAGGCGCUUGGU | 55.8 nM | 62.8 nM | – | – |
| UAAUGUAUAUAGGAUAUCUAGCUGGAUACAGCUAGAGAAGGAUGUACAUGAGGAUCACCCAUGUAAAUCUCAAU | 18.3 nM | 31.2 nM | – | – |
| ACCGAACAUGAGGAUCACCCAUGUGAGGAUAUAGACGCGUAUUUAACGCGUAACAAAACUAGAAGGCACUGGGC | 27.2 nM | 16.1 nM | – | – |
| ACAAAUGGAGGAUAUACAUGAGGAUCACCCAUGUUUAUCCUACAUAUGUGAUCCUCAUGUAGAAGGCCAUUUGA | 11.4 nM | 10.8 nM | – | – |
| GGUCCAACAUGAGGAUAUGGCACCUUAUUGGUGCCAGAAGGCAUGUCUAUAGACAUGAGGAUCACCCAUGUAAUAAAUUGGACC | – | – | 689 nM | 47.8 nM |
| GAUGCAUAUGAGAAGGCGAUCAUGAAACAUGAUCGAGGAUAUCAUGUAAACAUGAGGAUCACCCAUGUAUGGGUAAAGUGCAUC | – | – | 392 nM | 27.7 nM |
| CGCUGCCACGCAGGAUAUGCAUUGGAUUCCAAUGCAGAAGGGCGAUUACAUGAGGAUCACCCAUGUGUCGGCAGUGAAGAAGAG | – | – | 590 nM | 44.8 nM |
| AAUAACAGAGGAUAUACUAUUUUAUGUAUUUAUUAUUUUAAACAUGAGGAUCACCCAUGUAGAAGGCUGAAUAA | 19.8 nM | 20.7 nM | – | – |
| AUUACCACGGUAAGGAUAUUGUACGCAGCAUGCGUUAAGAAGGUACAUGAGGAUCACCCAUGUCUUCCGGUAGC | 20.5 nM | 21.2 nM | – | – |
| AUUAUAUAGAGAGGAUAUAGAAUAUUAUUUUAACAUGAGGAUCACCCAUGUAACCUUAUGUGUAGCUAGAAGGCUCAUUUAUUA | 42.2 nM | 74.2 nM | – | – |
| AUCAGCUCGUCAGGAUAUACGUCACUGCGUCAGCAGUGCGGUAAGAUCACAUGAGGAUCACCCAUGUAGAAGGGACGAGCUGAU | 6.4 nM | 20.1 nM | – | – |
| CUUUUGUGAGGAUAUCAGUAGUAAAAAAAUAAAAUUACUACUGAGAAGGCACAUGAGGAUCACCCAUGUGCCUC | 13.9 nM | 12.9 nM | – | – |
| ACAAGAUCAGGAUAUACAUGAGGAUCACCCAUGUAUAUAAAAAAAGGGCUUUCUACAUGUAGAAGGGAUCUUGU | 29.9 nM | 37 nM | – | – |
| UAGUAUAAGGGCAUUACACAUGAGGAUCACCCAUGUACGUUAGAGGAUAUGCAUUACAGUUGAACGUAGAAGGUUAGAGAAGGG | 73.6 nM | 80.3 nM | – | – |
| GCCUUAUCCGUCAGGAUAUACAGCUGUUAGUUGUUGUAGAAGGGACAUGAGGAUCACCCAUGUACGUACCAUUG | 19.2 nM | 22.2 nM | – | – |
| UUUUUAUUUGUAGGAUAUGGAGACAUGAGGAUCACCCAUGUAUGAUAAGAUAAAUUAUGAUGUGGCCAGAAGGAUAUUAUUUUU | – | – | 87.1 nM | 119 nM |
| UUGUUACAUGAGGAUCACCCAUGUGAGGAUAUGGCCCGCCCGGCGUGUGCUGGUUUUGUCAGAAGGCGCGUGGG | 61.6 nM | 170 nM | – | – |
| AAUGUGUCAGGAUAUUGUUAGUUUAGUUGUUUGUAUUAGUUCGAGAAGGGACAUGAGGAUCACCCAUGUUGUUA | 36.4 nM | 29.1 nM | – | – |

Reference: the EternaBench riboswitch data
